According to ChEMBL document CHEMBL1147115 (2007):
≈ marks a conversion by molar mass, not a printed value.

Key:
Klebsiella pneumoniae [1] = experiment: Antimicrobial activity against ESBL producing Klebsiella pneumoniae 268 isolate; type: functional
Escherichia coli [2] = experiment: Antimicrobial activity against ESBL producing Escherichia coli 321 isolate; type: functional
Klebsiella pneumoniae [3] = experiment: Antimicrobial activity against ESBL producing Klebsiella pneumoniae 261 isolate infected thigh infection model ICR mouse; type: functional, Thigh muscle
Outline: (§1)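 Female ICR mice (~25 g) were made neutropenic with cyclophosphamide ip (150 and 100 mg/kg, days −4 and −1) and renally impaired with uranyl nitrate 5 mg/kg ip (day −3). Each thigh got 0.1 ml of 10^5 CFU/ml (or 10^7 for high inoculum) im 2 h pre-therapy. Human-simulated regimens were given sc, three mice per group, for 24 h. Efficacy was the log10 CFU/thigh change versus 0-h controls.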

Klebsiella pneumoniae [4] = experiment: Antimicrobial activity against ESBL producing Klebsiella pneumoniae 264 isolate; type: functional
Escherichia coli [5] = experiment: Antimicrobial activity against ESBL producing Escherichia coli 130 isolate; type: functional
Klebsiella pneumoniae [6] = experiment: Antimicrobial activity against ESBL producing Klebsiella pneumoniae 260 isolate; type: functional
Klebsiella pneumoniae [7] = experiment: Antimicrobial activity against ESBL producing Klebsiella pneumoniae 265 isolate infected thigh infection model ICR mouse; type: functional, Thigh muscle; outline: as §1
Escherichia coli [8] = experiment: Antimicrobial activity against ESBL producing Escherichia coli 311 isolate; type: functional
Klebsiella pneumoniae [9] = experiment: Antimicrobial activity against ESBL producing Klebsiella pneumoniae 257 isolate infected thigh infection model ICR mouse; type: functional, Thigh muscle; outline: as §1
Escherichia coli [10] = experiment: Antimicrobial activity against ESBL producing Escherichia coli 315 isolate infected thigh infection model ICR mouse; type: functional, Thigh muscle; outline: as §1
Klebsiella pneumoniae [11] = experiment: Antimicrobial activity against ESBL producing Klebsiella pneumoniae 266 isolate infected thigh infection model ICR mouse; type: functional, Thigh muscle; outline: as §1
Klebsiella pneumoniae [12] = experiment: Antimicrobial activity against ESBL producing Klebsiella pneumoniae 230 isolate; type: functional
Escherichia coli [13] = experiment: Antimicrobial activity against ESBL producing Escherichia coli 285 isolate; type: functional
Klebsiella pneumoniae [14] = experiment: Antimicrobial activity against ESBL producing Klebsiella pneumoniae 262 isolate infected thigh infection model ICR mouse; type: functional, Thigh muscle; outline: as §1
Escherichia coli [15] = experiment: Antimicrobial activity against ESBL producing Escherichia coli 243 isolate infected thigh infection model ICR mouse; type: functional, Thigh muscle; outline: as §1
Klebsiella pneumoniae [16] = experiment: Antimicrobial activity against ESBL producing Klebsiella pneumoniae 60 isolate; type: functional
Klebsiella pneumoniae [17] = experiment: Antimicrobial activity against ESBL producing Klebsiella pneumoniae 255 isolate infected thigh infection model ICR mouse; type: functional, Thigh muscle; outline: as §1
Klebsiella pneumoniae [18] = experiment: Antimicrobial activity against ESBL producing Klebsiella pneumoniae 60 isolate infected thigh infection model ICR mouse; type: functional, Thigh muscle; outline: as §1
Escherichia coli [19] = experiment: Antimicrobial activity against ESBL producing Escherichia coli 118 isolate; type: functional
Klebsiella pneumoniae [20] = experiment: Antimicrobial activity against ESBL producing Klebsiella pneumoniae 256 isolate infected thigh infection model ICR mouse; type: functional, Thigh muscle; outline: as §1
Escherichia coli [21] = experiment: Antimicrobial activity against ESBL producing Escherichia coli 312 isolate infected thigh infection model ICR mouse; type: functional, Thigh muscle; outline: as §1
Klebsiella pneumoniae [22] = experiment: Antimicrobial activity against ESBL producing Klebsiella pneumoniae 225 isolate infected thigh infection model ICR mouse; type: functional, Thigh muscle; outline: as §1
Escherichia coli [23] = experiment: Antimicrobial activity against ESBL producing Escherichia coli 130 isolate infected thigh infection model ICR mouse; type: functional, Thigh muscle; outline: as §1
Escherichia coli [24] = experiment: Antimicrobial activity against ESBL producing Escherichia coli 310 isolate; type: functional
Escherichia coli [25] = experiment: Antimicrobial activity against Escherichia coli 120 isolate; type: functional
Escherichia coli [26] = experiment: Antimicrobial activity against ESBL producing Escherichia coli 322 isolate; type: functional
Escherichia coli [27] = experiment: Antimicrobial activity against ESBL producing Escherichia coli 321 isolate infected thigh infection model ICR mouse; type: functional, Thigh muscle; outline: as §1
Escherichia coli [28] = experiment: Antimicrobial activity against ESBL producing Escherichia coli 285 isolate infected thigh infection model ICR mouse; type: functional, Thigh muscle; outline: as §1
Escherichia coli [29] = experiment: Antimicrobial activity against ESBL producing Escherichia coli 320 isolate; type: functional
Klebsiella pneumoniae [30] = experiment: Antimicrobial activity against ESBL producing Klebsiella pneumoniae 101 isolate; type: functional
Klebsiella pneumoniae [31] = experiment: Antimicrobial activity against ESBL producing Klebsiella pneumoniae 225 isolate; type: functional
Klebsiella pneumoniae [32] = experiment: Antimicrobial activity against ESBL producing Klebsiella pneumoniae 263 isolate; type: functional
Escherichia coli [33] = experiment: Antimicrobial activity against Escherichia coli ATCC 25922 isolate; type: functional
Klebsiella pneumoniae [34] = experiment: Antimicrobial activity against ESBL producing Klebsiella pneumoniae 259 isolate infected thigh infection model ICR mouse; type: functional, Thigh muscle; outline: as §1
Klebsiella pneumoniae [35] = experiment: Antimicrobial activity against ESBL producing Klebsiella pneumoniae 264 isolate infected thigh infection model ICR mouse; type: functional, Thigh muscle; outline: as §1
Escherichia coli [36] = experiment: Antimicrobial activity against ESBL producing Escherichia coli 311 isolate infected thigh infection model ICR mouse; type: functional, Thigh muscle; outline: as §1
Klebsiella pneumoniae [37] = experiment: Antimicrobial activity against ESBL producing Klebsiella pneumoniae 263 isolate infected thigh infection model ICR mouse; type: functional, Thigh muscle; outline: as §1
Escherichia coli [38] = experiment: Antimicrobial activity against Escherichia coli 120 isolate infected thigh infection model ICR mouse; type: functional, Thigh muscle; outline: as §1
Klebsiella pneumoniae [39] = experiment: Antimicrobial activity against ESBL producing Klebsiella pneumoniae 270 isolate infected thigh infection model ICR mouse; type: functional, Thigh muscle; outline: as §1
Klebsiella pneumoniae [40] = experiment: Antimicrobial activity against ESBL producing Klebsiella pneumoniae 270 isolate; type: functional
Escherichia coli [41] = experiment: Antimicrobial activity against ESBL producing Escherichia coli 133 isolate; type: functional
Escherichia coli [42] = experiment: Antimicrobial activity against ESBL producing Escherichia coli 322 isolate infected thigh infection model ICR mouse; type: functional, Thigh muscle; outline: as §1
Klebsiella pneumoniae [43] = experiment: Antimicrobial activity against ESBL producing Klebsiella pneumoniae 255 isolate; type: functional
Klebsiella pneumoniae [44] = experiment: Antimicrobial activity against ESBL producing Klebsiella pneumoniae 260 isolate infected thigh infection model ICR mouse; type: functional, Thigh muscle; outline: as §1
Klebsiella pneumoniae [45] = experiment: Antimicrobial activity against ESBL producing Klebsiella pneumoniae 254 isolate; type: functional
Escherichia coli [46] = experiment: Antimicrobial activity against Escherichia coli ATCC 25922 isolate infected thigh infection model ICR mouse; type: functional, Thigh muscle; outline: as §1
Escherichia coli [47] = experiment: Antimicrobial activity against ESBL producing Escherichia coli 310 isolate infected thigh infection model ICR mouse; type: functional, Thigh muscle; outline: as §1
Klebsiella pneumoniae [48] = experiment: Antimicrobial activity against ESBL producing Klebsiella pneumoniae 262 isolate; type: functional
Klebsiella pneumoniae [49] = experiment: Antimicrobial activity against ESBL producing Klebsiella pneumoniae 230 isolate infected thigh infection model ICR mouse; type: functional, Thigh muscle; outline: as §1
Escherichia coli [50] = experiment: Antimicrobial activity against ESBL producing Escherichia coli 318 isolate infected thigh infection model ICR mouse; type: functional, Thigh muscle; outline: as §1
Klebsiella pneumoniae [51] = experiment: Antimicrobial activity against ESBL producing Klebsiella pneumoniae 266 isolate; type: functional
Escherichia coli [52] = experiment: Antimicrobial activity against ESBL producing Escherichia coli 312 isolate; type: functional
Escherichia coli [53] = experiment: Antimicrobial activity against ESBL producing Escherichia coli 320 isolate infected thigh infection model ICR mouse; type: functional, Thigh muscle; outline: as §1
Klebsiella pneumoniae [54] = experiment: Antimicrobial activity against ESBL producing Klebsiella pneumoniae 261 isolate; type: functional
Escherichia coli [55] = experiment: Antimicrobial activity against ESBL producing Escherichia coli 243 isolate; type: functional
Klebsiella pneumoniae [56] = experiment: Antimicrobial activity against ESBL producing Klebsiella pneumoniae 268 isolate infected thigh infection model ICR mouse; type: functional, Thigh muscle; outline: as §1
Klebsiella pneumoniae [57] = experiment: Antimicrobial activity against ESBL producing Klebsiella pneumoniae 257 isolate; type: functional
Klebsiella pneumoniae [58] = experiment: Antimicrobial activity against ESBL producing Klebsiella pneumoniae 258 isolate infected thigh infection model ICR mouse; type: functional, Thigh muscle; outline: as §1
Klebsiella pneumoniae [59] = experiment: Antimicrobial activity against ESBL producing Klebsiella pneumoniae 101 isolate infected thigh infection model ICR mouse; type: functional, Thigh muscle; outline: as §1
Klebsiella pneumoniae [60] = experiment: Antimicrobial activity against ESBL producing Klebsiella pneumoniae 259 isolate; type: functional
Escherichia coli [61] = experiment: Antimicrobial activity against ESBL producing Escherichia coli 315 isolate; type: functional
Klebsiella pneumoniae [62] = experiment: Bacteriostasis activity against ESBL producing Klebsiella pneumoniae 262 isolate at 8 ug/ml; type: functional
Klebsiella pneumoniae [63] = experiment: Antimicrobial activity against ESBL producing Klebsiella pneumoniae 254 isolate infected thigh infection model ICR mouse; type: functional, Thigh muscle; outline: as §1
Escherichia coli [64] = experiment: Antimicrobial activity against ESBL producing Escherichia coli 133 isolate infected thigh infection model ICR mouse; type: functional, Thigh muscle; outline: as §1
Klebsiella pneumoniae [65] = experiment: Antimicrobial activity against ESBL producing Klebsiella pneumoniae 258 isolate; type: functional
Klebsiella pneumoniae [66] = experiment: Antimicrobial activity against ESBL producing Klebsiella pneumoniae 265 isolate; type: functional

C[C@@H](O)[C@H]1C(=O)N2C(C(=O)O)=C(S[C@@H]3CN[C@H](C(=O)N(C)C)C3)[C@H](C)[C@H]12 [MEROPENEM]
MIC (Klebsiella pneumoniae [1]): 0.125 µg/mL (≈ 0.326 µM) | MIC (Escherichia coli [2]): 0.032 µg/mL (≈ 0.0834 µM) | fT>MIC (Klebsiella pneumoniae [3]): 5% | MIC (Klebsiella pneumoniae [4]): 0.5 µg/mL (≈ 1.3 µM) | MIC (Escherichia coli [5]): 0.125 µg/mL (≈ 0.326 µM) | MIC (Klebsiella pneumoniae [6]): 0.5 µg/mL (≈ 1.3 µM) | fT>MIC (Klebsiella pneumoniae [7]): 85% | MIC (Escherichia coli [8]): 0.75 µg/mL (≈ 1.96 µM) | fT>MIC (Klebsiella pneumoniae [9]): 45% | fT>MIC (Escherichia coli [10]): 85% | fT>MIC (Klebsiella pneumoniae [11]): 58% | MIC (Klebsiella pneumoniae [12]): 0.094 µg/mL (≈ 0.245 µM) | MIC (Escherichia coli [13]): 0.047 µg/mL (≈ 0.123 µM) | fT>MIC (Klebsiella pneumoniae [14]): 30% | fT>MIC (Escherichia coli [15]): 90% | MIC (Klebsiella pneumoniae [16]): 0.064 µg/mL (≈ 0.167 µM) | fT>MIC (Klebsiella pneumoniae [17]): 65% | fT>MIC (Klebsiella pneumoniae [18]): 88% | MIC (Escherichia coli [19]): 0.047 µg/mL (≈ 0.123 µM) | fT>MIC (Klebsiella pneumoniae [20]): 18% | fT>MIC (Escherichia coli [21]): 90% | fT>MIC (Klebsiella pneumoniae [22]): 90% | fT>MIC (Escherichia coli [23]): 85% | MIC (Escherichia coli [24]): 0.047 µg/mL (≈ 0.123 µM) | MIC (Escherichia coli [25]): 0.03 µg/mL (≈ 0.0782 µM) | MIC (Escherichia coli [26]): 0.032 µg/mL (≈ 0.0834 µM) | fT>MIC (Escherichia coli [27]): 93% | fT>MIC (Escherichia coli [28]): 90% | MIC (Escherichia coli [29]): 0.03 µg/mL (≈ 0.0782 µM) | MIC (Klebsiella pneumoniae [30]): 0.094 µg/mL (≈ 0.245 µM) | MIC (Klebsiella pneumoniae [31]): 0.047 µg/mL (≈ 0.123 µM) | MIC (Klebsiella pneumoniae [32]): 2 µg/mL (≈ 5.22 µM) | MIC (Escherichia coli [33]): 0.03 µg/mL (≈ 0.0782 µM) | fT>MIC (Klebsiella pneumoniae [34]): 58% | fT>MIC (Klebsiella pneumoniae [35]): 75% | fT>MIC (Escherichia coli [36]): 70% | fT>MIC (Klebsiella pneumoniae [37]): 58% | fT>MIC (Escherichia coli [38]): 93% | fT>MIC (Klebsiella pneumoniae [39]): 80% | MIC (Klebsiella pneumoniae [40]): 0.25 µg/mL (≈ 0.652 µM) | MIC (Escherichia coli [41]): 0.094 µg/mL (≈ 0.245 µM) | fT>MIC (Escherichia coli [42]): 93% | MIC (Klebsiella pneumoniae [43]): 1 µg/mL (≈ 2.61 µM) | fT>MIC (Klebsiella pneumoniae [44]): 75% | MIC (Klebsiella pneumoniae [45]): 2 µg/mL (≈ 5.22 µM) | fT>MIC (Escherichia coli [46]): 93% | fT>MIC (Escherichia coli [47]): 90% | MIC (Klebsiella pneumoniae [48]): 8 µg/mL (≈ 20.9 µM) | fT>MIC (Klebsiella pneumoniae [49]): 85% | fT>MIC (Escherichia coli [50]): 90% | MIC (Klebsiella pneumoniae [51]): 2 µg/mL (≈ 5.22 µM) | MIC (Escherichia coli [52]): 0.047 µg/mL (≈ 0.123 µM) | fT>MIC (Escherichia coli [53]): 93% | MIC (Klebsiella pneumoniae [54]): 32 µg/mL (≈ 83.4 µM) | MIC (Escherichia coli [55]): 0.047 µg/mL (≈ 0.123 µM) | fT>MIC (Klebsiella pneumoniae [56]): 85% | MIC (Klebsiella pneumoniae [57]): 4 µg/mL (≈ 10.4 µM) | fT>MIC (Klebsiella pneumoniae [58]): 45% | fT>MIC (Klebsiella pneumoniae [59]): 85% | MIC (Klebsiella pneumoniae [60]): 2 µg/mL (≈ 5.22 µM) | MIC (Escherichia coli [61]): 0.094 µg/mL (≈ 0.245 µM) | MIC (Klebsiella pneumoniae [62]): 8 µg/mL (≈ 20.9 µM) | fT>MIC (Klebsiella pneumoniae [63]): 58% | fT>MIC (Escherichia coli [64]): 85% | MIC (Klebsiella pneumoniae [65]): 4 µg/mL (≈ 10.4 µM) | MIC (Klebsiella pneumoniae [66]): 0.125 µg/mL (≈ 0.326 µM)
